Reference: ChEMBL document CHEMBL1145272, “P2 pyridine N-oxide thrombin inhibitors: a novel peptidomimetic scaffold” (Bioorg Med Chem Lett, 2005)

Tests used:
Prothrombin = Prothrombin (Homo sapiens, UniProt P00734); test: Binding affinity against thrombin in human plasma; type: cell-free
[1] = Half-life in dog plasma; type: ADME, organism-based, Canis lupus familiaris
How it was run: (§1)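 Dogs were given the compound orally at 0.65, 0.7 or 0.95 mpk, with the dose differing by compound. Plasma was sampled to obtain the maximum concentration (Cmax, μM) and the plasma half-life (t1/2, h).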

[2] = Maximal plasma concentration in dogs after 0.95 mg/kg oral dose; type: ADME, organism-based, Canis lupus familiaris; design: dose 0.95 mg/kg, route oral; details: dog; how it was run: as §1
[3] = Maximal plasma concentration in dogs after 0.85 mg/kg oral dose; type: ADME, organism-based, Canis lupus familiaris; design: dose 0.85 mg/kg, route oral; details: dog
[4] = Maximal plasma concentration in dogs after 0.7 mg/kg oral dose; type: ADME, organism-based, Canis lupus familiaris; design: dose 0.7 mg/kg, route oral; details: dog; how it was run: as §1
[5] = Maximal plasma concentration in dogs after 0.65 mg/kg oral dose; type: ADME, organism-based, Canis lupus familiaris; design: dose 0.65 mg/kg, route oral; details: dog; how it was run: as §1

Structure (SMILES) | Ki (Prothrombin) [nM] | also measured
O=C(Cc1c(Cl)ccc(NCC(F)(F)c2ccccn2)[n+]1[O-])NCc1ccccc1-n1cncn1 | 2.6 | 
C[C@H](NC(=O)Cc1c(Cl)ccc(NCC(F)(F)c2ccccn2)[n+]1[O-])c1cc(Cl)ccc1CN | 3.2 | half-life [1]: 4.5 h; Cmax [2]: 2600 nM
N#Cc1ccc(NCC(F)(F)c2ccccn2)[n+]([O-])c1CC(=O)NCc1ncccc1-n1cncn1 | 0.23 | 
NCc1ccc(Cl)cc1C(CO)NC(=O)Cc1c(Cl)ccc(NCC(F)(F)c2ccccn2)[n+]1[O-] (centres undefined) | 0.48 | half-life [1]: 1.5 h; Cmax [3]: 340 nM
NCc1ccc(Cl)cc1CNC(=O)Cc1cccc(NCC(F)(F)c2ccccn2)[n+]1[O-] | 0.04 | 
N#Cc1ccc(NCC(F)(F)c2ccccn2)[n+]([O-])c1CC(O)NCc1cccc(Cl)c1 (centres undefined) | 0.08 | 
N#Cc1ccc(NCC(F)(F)c2ccccn2)[n+]([O-])c1CC(=O)NCc1cc(Cl)ccc1-n1cnnn1 | 0.002 | 
N#Cc1ccc(N)[n+]([O-])c1CC(=O)NCc1cc(Cl)ccc1CN | 10 | 
N#Cc1ccc(NCC(F)(F)c2ccccn2)[n+]([O-])c1CC(=O)NCc1ccccc1 | 150 | 
N#Cc1ccc(NCC(F)(F)c2ccccn2)[n+]([O-])c1CC(O)NCc1ccccc1CN (centres undefined) | < 0.01 | 
NCc1ccc(Cl)cc1CNC(=O)Cc1c(Cl)ccc(NCC(F)(F)c2ccccn2)[n+]1[O-] | < 0.01 | 
C[C@@H](NC(=O)Cc1c(Cl)ccc(NCC(F)(F)c2ccccn2)[n+]1[O-])c1cc(Cl)ccc1CN | 260 | 
O=C(Cc1c(Cl)ccc(NCC(F)(F)c2ccccn2)[n+]1[O-])NCc1ncccc1-n1cncn1 | 2.5 | 
N#Cc1ccc(NCC(F)(F)c2ccccn2)[n+]([O-])c1CC(=O)NCc1ncccc1F | 1.5 | 
O=C(Cc1cccc(NCC(F)(F)c2ccccn2)[n+]1[O-])NCc1cc(Cl)ccc1-n1cnnn1 | 0.14 | 
N#Cc1ccc(NCC(F)(F)c2ccccn2)[n+]([O-])c1CC(=O)NCc1cc(Cl)ccc1CN | 0.001 | 

Now from value to molecule, other results behind:

Ki (Prothrombin) [nM] | Structure (SMILES) | also measured
18 | N#Cc1ccc(N)[n+]([O-])c1CC(=O)NCc1cc(Cl)ccc1-n1cnnn1 | 
20 | C[C@H](N)c1ccc(Cl)cc1CNC(=O)Cc1c(Cl)ccc(NCC(F)(F)c2ccccn2)[n+]1[O-] | 
26 | NCc1ccc(Cl)cc1CNC(=O)Cc1c(Cl)ccc(N)[n+]1[O-] | 
140 | Nc1ccc(Cl)c(CC(=O)NCc2cc(Cl)ccc2-n2cnnn2)[n+]1[O-] | 
0.42 | [O-][n+]1c(NCC(F)(F)c2ccccn2)ccc(Cl)c1CC(O)NCc1cccc(Cl)c1 (centres undefined) | 
0.05 | O=C(Cc1c(Cl)ccc(NCC(F)(F)c2ccccn2)[n+]1[O-])NCc1cc(Cl)ccc1-n1cncn1 | 
1.5 | O=C(Cc1cccc(NCC(F)(F)c2ccccn2)[n+]1[O-])NCc1cc(Cl)ccc1-n1cncn1 | 
0.45 | C[C@@H](N)c1ccc(Cl)cc1CNC(=O)Cc1c(Cl)ccc(NCC(F)(F)c2ccccn2)[n+]1[O-] | half-life [1]: 2 h; Cmax [4]: 100 nM
6 | O=C(Cc1c(Cl)ccc(NCC(F)(F)c2ccccn2)[n+]1[O-])NCc1ncccc1F | 
0.4 | NCc1ccccc1CNC(=O)Cc1c(Cl)ccc(NCC(F)(F)c2ccccn2)[n+]1[O-] | half-life [1]: 1.5 h; Cmax [5]: 820 nM
